According to ChEMBL document CHEMBL2021865, “Design, synthesis and structure-activity relationship of N-substituted tropane muscarinic acetylcholine receptor antagonists” (Bioorg Med Chem Lett, 2012):
The source made the active and inactive calls. No cut-off for these calls is given here.

How the values were obtained:
[1] = target: T1, Muscarinic acetylcholine receptor M3 (Homo sapiens, UniProt P20309); experiment: Antagonist activity at human muscarinic acetylcholine M3 receptor expressed in CHO cells assessed as inhibition of Ach-induced calcium mobilization by FLIPR analysis; assay type: functional, cell-based
Outline: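 Calcium mobilization read by standard FLIPR protocol. IC50 in nM, mean of two or more independent assays.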
Target sequence in this assay (P20309 whole entry): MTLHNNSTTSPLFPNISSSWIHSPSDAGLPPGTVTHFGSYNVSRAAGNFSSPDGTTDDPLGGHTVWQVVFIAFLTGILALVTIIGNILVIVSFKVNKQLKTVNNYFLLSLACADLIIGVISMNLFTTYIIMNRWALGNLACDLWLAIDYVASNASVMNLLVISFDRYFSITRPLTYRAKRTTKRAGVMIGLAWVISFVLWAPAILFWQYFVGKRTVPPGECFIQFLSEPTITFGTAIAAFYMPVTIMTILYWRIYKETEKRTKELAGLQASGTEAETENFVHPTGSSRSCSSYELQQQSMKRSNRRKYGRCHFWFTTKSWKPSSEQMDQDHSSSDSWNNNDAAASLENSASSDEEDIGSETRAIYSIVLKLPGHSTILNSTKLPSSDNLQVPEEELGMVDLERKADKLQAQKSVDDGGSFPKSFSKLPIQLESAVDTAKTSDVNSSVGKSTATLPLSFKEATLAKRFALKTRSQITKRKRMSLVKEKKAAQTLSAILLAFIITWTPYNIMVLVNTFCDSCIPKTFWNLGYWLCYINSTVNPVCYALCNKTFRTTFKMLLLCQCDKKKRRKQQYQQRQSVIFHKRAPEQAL

[2] = target: T1, Muscarinic acetylcholine receptor M3; experiment: Antagonist potency at human muscarinic acetylcholine M3 receptor expressed in CHO cells assessed as inhibition of Ach-induced calcium mobilization by FLIPR analysis relative to control; assay type: functional, cell-based; conditions: for Kb: read-out: pA2 (converted)
Outline: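 Human M3 receptor in CHO cells, ACh-stimulated calcium mobilization by FLIPR. pA2 derived from the ratio of the ACh EC50 with and without antagonist. Run only where the IC50 was below 10 nM. Values above 11 could not be determined accurately.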
Target sequence in this assay (P20309 whole entry): as above

[3] = target: T1, Muscarinic acetylcholine receptor M3
Target sequence in this assay (P20309 whole entry, looked up): as the sequence (P20309 whole entry) above

[4] = target: T2, Muscarinic acetylcholine receptor M1 (Homo sapiens, UniProt P11229); experiment: Displacement of [3H]-N-methyl scopolamine from muscarinic acetylcholine M1 receptor expressed in CHO cell membrane; assay type: cell membranes
T2 sequence (P11229 whole entry): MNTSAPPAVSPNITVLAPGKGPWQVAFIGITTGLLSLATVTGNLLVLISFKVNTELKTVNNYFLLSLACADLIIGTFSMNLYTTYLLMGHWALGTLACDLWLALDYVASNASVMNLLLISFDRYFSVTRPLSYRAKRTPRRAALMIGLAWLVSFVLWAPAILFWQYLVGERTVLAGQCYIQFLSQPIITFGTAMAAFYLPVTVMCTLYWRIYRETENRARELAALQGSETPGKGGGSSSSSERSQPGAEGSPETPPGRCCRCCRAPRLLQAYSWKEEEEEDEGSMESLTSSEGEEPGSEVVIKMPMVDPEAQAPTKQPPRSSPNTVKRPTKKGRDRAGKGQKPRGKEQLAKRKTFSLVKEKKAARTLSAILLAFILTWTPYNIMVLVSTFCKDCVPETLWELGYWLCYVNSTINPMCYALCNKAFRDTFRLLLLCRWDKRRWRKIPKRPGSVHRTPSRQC
Outline: (§1)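 Membranes from CHO cells, SPA-format radioligand binding against 0.5 nM [3H]-N-methyl scopolamine. Values are the mean of three independent assays.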

[5] = target: T3, Muscarinic acetylcholine receptor M2 (Homo sapiens, UniProt P08172); experiment: Displacement of [3H]-N-methyl scopolamine from muscarinic acetylcholine M2 receptor expressed in CHO cell membrane; assay type: cell membranes; outline: as §1
T3 sequence (P08172 whole entry): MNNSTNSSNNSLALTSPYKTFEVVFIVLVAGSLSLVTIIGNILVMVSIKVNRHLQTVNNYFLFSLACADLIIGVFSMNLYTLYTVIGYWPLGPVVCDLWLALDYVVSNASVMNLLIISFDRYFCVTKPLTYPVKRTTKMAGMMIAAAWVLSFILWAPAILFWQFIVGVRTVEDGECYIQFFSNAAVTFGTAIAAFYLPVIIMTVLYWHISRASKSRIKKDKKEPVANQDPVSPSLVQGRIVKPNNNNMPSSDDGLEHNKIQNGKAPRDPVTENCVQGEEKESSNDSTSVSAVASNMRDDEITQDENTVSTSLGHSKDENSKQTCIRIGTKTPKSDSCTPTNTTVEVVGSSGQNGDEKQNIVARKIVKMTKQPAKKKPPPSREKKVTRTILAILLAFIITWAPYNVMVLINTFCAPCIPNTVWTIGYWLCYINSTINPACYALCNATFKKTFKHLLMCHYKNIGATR

[6] = target: T1, Muscarinic acetylcholine receptor M3; experiment: Displacement of [3H]-N-methyl scopolamine from muscarinic acetylcholine M3 receptor expressed in CHO cell membrane; assay type: cell membranes; outline: as §1
Target sequence in this assay (P20309 whole entry): as the sequence (P20309 whole entry) above

[7] = tested on: Mus musculus; experiment: Antagonist potency at muscarinic acetylcholine M3 receptor in intranasally dosed mouse assessed as inhibition of Mch-induced bronchoconstriction; assay type: functional
Outline: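 Conscious mice challenged with methacholine to induce bronchoconstriction. ED50 expressed as µg per mouse, n = 1.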

[8] = tested on: Mus musculus; experiment: Bronchoprotective activity in mouse against methacholine-induced bronchoconstriction assessed as time duration of bronchoprotection at 0.05 ug administered intranasally; assay type: functional
Outline: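 Conscious mice, methacholine-induced bronchoconstriction. Duration of bronchoprotection taken as the time to 50% loss of maximum protection.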

[9] = Plasma clearance in rat at 1 mg/kg, iv; assay type: ADME, organism-based; design: dose 1 mg/kg, route intravenous
Outline: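 Rats dosed iv at 1 mg/kg. Systemic plasma clearance in ml/min/kg.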

[10] = tested on: Rattus norvegicus; experiment: Oral bioavailability in rat at 2 mg/kg; assay type: ADME, organism-based; conditions: in vivo, BLD = below limit of detection
Outline: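 Rats dosed orally at 2 mg/kg. Percent bioavailability calculated from plasma levels.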

| Structure (SMILES) | IC50 [1] | Kb [2] | other results |
| --- | --- | --- | --- |
| COCC[N+]1(C)[C@@H]2CC[C@H]1C[C@@H](CC(C#N)(c1ccccc1)c1ccccc1)C2 (mixture of isomers) | < 10 nM | 0.501 nM |  |
| C[N+]1(CCO)[C@@H]2CC[C@H]1C[C@@H](CC(C#N)(c1ccccc1)c1ccccc1)C2 (mixture of isomers) | < 10 nM | 0.158 nM |  |
| COCCOCC[N+]1(C)[C@@H]2CC[C@H]1C[C@@H](CC(C#N)(c1ccccc1)c1ccccc1)C2 (mixture of isomers) | < 10 nM | 0.631 nM |  |
| CC[N+]1(C)[C@@H]2CC[C@H]1C[C@@H](CC(C#N)(c1ccccc1)c1ccccc1)C2 (mixture of isomers) | < 10 nM | 0.0501 nM |  |
| CCCCCC[N@+]1(C)C2CCC1C[C@H](CC(C#N)(c1ccccc1)c1ccccc1)C2 | < 10 nM | < 0.01 nM |  |
| C[N@+]1(CCOCc2ccccc2)C2CCC1C[C@@H](CC(C#N)(c1ccccc1)c1ccccc1)C2 | < 10 nM | < 0.01 nM |  |
| C=CCCCC[N@+]1(C)C2CCC1C[C@H](CC(C#N)(c1ccccc1)c1ccccc1)C2 [listing 1 of 2 here] | < 10 nM | < 0.01 nM |  |
| C=CCCCC[N+]1(C)[C@@H]2CC[C@H]1C[C@@H](CC(C#N)(c1ccccc1)c1ccccc1)C2 (mixture of isomers) | 85.2 nM |  |  |
| CCCC[N@+]1(C)C2CCC1C[C@H](CC(C#N)(c1ccccc1)c1ccccc1)C2 | < 10 nM | < 0.01 nM |  |
| C=CC[N+]1(C)[C@@H]2CC[C@H]1C[C@@H](CC(C#N)(c1ccccc1)c1ccccc1)C2 (mixture of isomers) | < 10 nM | 1.26 nM |  |
| C=CCCCC[N@+]1(C)C2CCC1C[C@H](CC(C#N)(c1ccccc1)c1ccccc1)C2 [listing 2 of 2 here] |  |  | pA2 [3]: Active |
| C[N@+]1(CC2CC2)C2CCC1C[C@H](CC(C#N)(c1ccccc1)c1ccccc1)C2 | 26.3 nM |  |  |
| C[N@+]1(CCCOc2ccccc2)C2CCC1C[C@@H](CC(C#N)(c1ccccc1)c1ccccc1)C2 | < 10 nM | < 0.01 nM |  |
| C=CCCCC[N@+]1(C)C2CCC1C[C@@H](CC(C#N)(c1ccccc1)c1ccccc1)C2 | 32 nM |  |  |
| C[N@+]1(CCCc2ccccc2)C2CCC1C[C@@H](CC(C#N)(c1ccccc1)c1ccccc1)C2 | < 10 nM | < 0.01 nM |  |
| C[N+]1(CCCC#N)[C@@H]2CC[C@H]1C[C@@H](CC(C#N)(c1ccccc1)c1ccccc1)C2 (mixture of isomers) | < 10 nM | 0.158 nM |  |
| C[N@+]1(CCCOCc2ccccc2)C2CCC1C[C@@H](CC(C#N)(c1ccccc1)c1ccccc1)C2 | < 10 nM | 0.0398 nM |  |
| C[N@+]1(CCOc2ccccc2)C2CCC1C[C@@H](CC(C#N)(c1ccccc1)c1ccccc1)C2 | < 10 nM | < 0.01 nM |  |
| C[N+]1(CCC2CCCCC2)[C@@H]2CC[C@H]1C[C@@H](CC(C#N)(c1ccccc1)c1ccccc1)C2 (mixture of isomers) | 109 nM |  |  |
| C=CCCCC[N@+]1(C)C2CCC1C[C@H](CC(C#N)(c1ccccc1)c1ccccc1)C2.[Br-] |  |  | pA2 ([2]; cho): > 11; Ki [4]: 0.12 nM; Ki [5]: 0.1 nM; Ki [6]: 0.16 nM; ED50 [7]: 0.02 µg; Time [8]: >96 h; clearance [9]: 125 mL/min/kg; F [10]: BLD |
| C[N@+]1(CC2CC2)C2CCC1C[C@@H](CC(C#N)(c1ccccc1)c1ccccc1)C2 | < 10 nM | 0.0251 nM |  |
| C[N+]1(CC2CC2)[C@@H]2CC[C@H]1C[C@@H](CC(C#N)(c1ccccc1)c1ccccc1)C2 (mixture of isomers) | < 10 nM | 0.0501 nM |  |
| CCC[N+]1(C)[C@@H]2CC[C@H]1C[C@@H](CC(C#N)(c1ccccc1)c1ccccc1)C2 (mixture of isomers) | < 10 nM | 0.0501 nM |  |
| C[N+]1(Cc2ccccc2)[C@@H]2CC[C@H]1C[C@@H](CC(C#N)(c1ccccc1)c1ccccc1)C2 (mixture of isomers) | 318 nM |  |  |
| C[N+]1(CC2CCCCC2)[C@@H]2CC[C@H]1C[C@@H](CC(C#N)(c1ccccc1)c1ccccc1)C2 (mixture of isomers) | 89.6 nM |  |  |
| CCCCCCCC[N@+]1(C)C2CCC1C[C@H](CC(C#N)(c1ccccc1)c1ccccc1)C2 | < 10 nM | 0.0794 nM |  |
| CCCCCCCCCCCC[N+]1(C)[C@@H]2CC[C@H]1C[C@H](CC(C#N)(c1ccccc1)c1ccccc1)C2 (mixture of isomers) | 64 nM |  |  |
